Source: ChEMBL document CHEMBL1135500, “Highly antibacterial active aminoacyl penicillin conjugates with acylated bis-catecholate siderophores based on secondary diamino acids and related compounds” (2002)
≈ marks a conversion by molar mass, not a printed value.

Experiments:
Type in all cases: functional
Serratia marcescens = assay: In vitro antibacterial activity against SG 621 strain of Serratia marcescens
How it was run: (§1)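 MIC by microbroth dilution in Mueller-Hinton broth following NCCLS guidelines.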

Escherichia coli [1] = assay: In vitro antibacterial activity against ATCC 25922 strain of Escherichia coli; how it was run: as §1
Staphylococcus aureus = assay: In vitro antibacterial activity against SG 511 strain of Staphylococcus aureus; how it was run: as §1
Pseudomonas aeruginosa [2] = assay: In vitro antibacterial activity against SG 137 strain of Pseudomonas aeruginosa; how it was run: as §1
Klebsiella pneumoniae = assay: In vitro antibacterial activity against ATCC 100331 strain of Klebsiella pneumoniae; how it was run: as §1
[3] = tested on: Stenotrophomonas maltophilia; assay: In vitro antibacterial activity against GN 12873 strain of Stenotrophomonas maltophilia; how it was run: as §1
Pseudomonas aeruginosa [4] = assay: In vitro antibacterial activity against ATCC 27853 strain of Pseudomonas aeruginosa; how it was run: as §1
Pseudomonas aeruginosa [5] = assay: Siderophore activity determined using growth promoting assay in SG137 strain of Pseudomonas aeruginosa under iron limited conditions
How it was run: (§2)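 Growth promotion under iron limitation. Overnight Nutrient Agar cultures suspended in medium VA to 1 McFarland, then 1.5 mL mixed into 99 mL Al2O3-treated Hall-Ratledge agar (pH 6.8) with trace elements and EDDHA. 5 µL of 2 mM compound applied on 6 mm paper disks. Growth zone around disks measured after 18-20 h at 37 °C.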

Escherichia coli [6] = assay: Siderophore activity determined using growth promoting assay in ATCC 25922 strain of Escherichia coli under iron limited conditions; how it was run: as §2
Pseudomonas aeruginosa [7] = assay: Siderophore activity determined using growth promoting assay in NCTC-10662 strain of Pseudomonas aeruginosa under iron limited conditions; design: unit not given beside the values; how it was run: as §2
Pseudomonas aeruginosa [8] = assay: Siderophore activity determined using growth promoting assay in ATCC 27853 strain of Pseudomonas aeruginosa under iron limited conditions; how it was run: as §2
Pseudomonas aeruginosa [9] = assay: Siderophore activity determined using growth promoting assay in K799/WT strain of Pseudomonas aeruginosa under iron limited conditions; how it was run: as §2

| SMILES | MIC (Serratia marcescens) [µg/mL] | MIC (Escherichia coli [1]) [µg/mL] | MIC (Staphylococcus aureus) [µg/mL] | MIC (Pseudomonas aeruginosa [2]) [µg/mL] | MIC (Klebsiella pneumoniae) [µg/mL] | MIC [3] [µg/mL] | MIC (Pseudomonas aeruginosa [4]) [µg/mL] | Activity (Pseudomonas aeruginosa [5]) | Activity (Escherichia coli [6]) | Activity (Pseudomonas aeruginosa [7]) | Activity (Pseudomonas aeruginosa [8]) | Activity (Pseudomonas aeruginosa [9]) |
| --- | --- | --- | --- | --- | --- | --- | --- | --- | --- | --- | --- | --- |
| COC(=O)Oc1cccc2c(=O)n(CCC(=O)Nc3cc(NC(=O)CCn4c(=O)oc5c(OC(=O)OC)cccc5c4=O)cc(C(=O)NC(C(=O)NC4C(=O)N5C4SC(C)(C)C5C(=O)O)c4ccc(O)cc4)c3)c(=O)oc12 (stereo not given) | 50 (≈ 46.2 µM) | 6.25 (≈ 5.78 µM) | 0.4 (≈ 0.37 µM) | 6.25 (≈ 5.78 µM) | 6.25 (≈ 5.78 µM) | 25 (≈ 23.1 µM) | 6.25 (≈ 5.78 µM) | – | – | – | – | – |
| COC(=O)Oc1cccc(C(=O)N(CCCn2c(=O)oc3c(OC(=O)OC)cccc3c2=O)C(C)C(=O)O)c1OC(=O)OC (stereo not given) | – | – | – | – | – | – | – | 19 | 22 | 25 | 15 | 22 |
| COC(=O)Oc1cccc2c(=O)n(CC(=O)Nc3cc(NC(=O)Cn4c(=O)oc5c(OC(=O)OC)cccc5c4=O)cc(C(=O)NC(C(=O)NC4C(=O)N5C4SC(C)(C)C5C(=O)O)c4ccccc4)c3)c(=O)oc12 (stereo not given) | 12.5 (≈ 12 µM) | 25 (≈ 24.1 µM) | 25 (≈ 24.1 µM) | 0.05 (≈ 0.0482 µM) | 1.56 (≈ 1.5 µM) | 3.12 (≈ 3.01 µM) | 1.56 (≈ 1.5 µM) | – | – | – | – | – |
| COC(=O)Oc1cc(Cl)cc(C(=O)N(C)CCCN(CC(=O)NC(C(=O)NC2C(=O)N3C2SC(C)(C)C3C(=O)O)c2ccccc2)C(=O)c2cc(Cl)cc(OC(=O)OC)c2OC(=O)OC)c1OC(=O)OC (stereo not given) | 0.02 (≈ 0.019 µM) | 0.05 (≈ 0.0476 µM) | 12.5 (≈ 11.9 µM) | < 0.005 | < 0.005 | 0.02 (≈ 0.019 µM) | 0.1 (≈ 0.0952 µM) | – | – | – | – | – |
| COC(=O)Oc1cccc(C(=O)N(CCCn2c(=O)oc3c(OC(=O)OC)cccc3c2=O)C(C)CCC(=O)NC(C(=O)NC2C(=O)N3C2SC(C)(C)C3C(=O)O)c2ccccc2)c1OC(=O)OC (stereo not given) | 0.1 (≈ 0.102 µM) | 1.56 (≈ 1.6 µM) | 1.56 (≈ 1.6 µM) | 0.1 (≈ 0.102 µM) | 0.2 (≈ 0.205 µM) | 0.4 (≈ 0.409 µM) | 3.12 (≈ 3.19 µM) | – | – | – | – | – |
| COC(=O)Oc1cccc(C(=O)N(CCCCn2c(=O)oc3c(OC(=O)OC)cccc3c2=O)CC(=O)O)c1OC(=O)OC | – | – | – | – | – | – | – | 27 | 30 | 24 | 18 | 23 |
| COC(=O)Oc1cccc(C(=O)N(CCCn2c(=O)oc3c(OC(=O)OC)cccc3c2=O)C(C)CCC(=O)O)c1OC(=O)OC (stereo not given) | – | – | – | – | – | – | – | 15 | 15 | 20 | 13 | 14 |
| COC(=O)Oc1cccc(C(=O)N(C)CCCN(CC(=O)NC(C(=O)NC2C(=O)N3C2SC(C)(C)C3C(=O)O)c2ccccc2)C(=O)c2cccc(OC(=O)OC)c2OC(=O)OC)c1OC(=O)OC (stereo not given) | 0.02 (≈ 0.0204 µM) | 0.02 (≈ 0.0204 µM) | 5 (≈ 5.09 µM) | 0.04 (≈ 0.0407 µM) | 0.005 (≈ 0.00509 µM) | 0.08 (≈ 0.0815 µM) | 0.31 (≈ 0.316 µM) | – | – | – | – | – |
| CC(=O)Oc1cccc(C(=O)NCCN(CC(=O)NC(C(=O)NC2C(=O)N3C2SC(C)(C)C3C(=O)O)c2ccccc2)C(=O)c2cccc(OC(C)=O)c2OC(C)=O)c1OC(C)=O (stereo not given) | 0.78 (≈ 0.877 µM) | 0.78 (≈ 0.877 µM) | 3.12 (≈ 3.51 µM) | 0.4 (≈ 0.449 µM) | 0.1 (≈ 0.112 µM) | 0.78 (≈ 0.877 µM) | 0.78 (≈ 0.877 µM) | – | – | – | – | – |
| CC(=O)Oc1cccc(C(=O)NCCCCN(Cc2ccccc2C(=O)O)C(=O)c2cccc(OC(C)=O)c2OC(C)=O)c1OC(C)=O | – | – | – | – | – | – | – | 21 | 27 | 23 | 22 | 15 |
| CC1(C)S[C@@H]2[C@H](NC(=O)[C@H](N)c3ccccc3)C(=O)N2[C@H]1C(=O)O [AMPICILLIN] | 25 (≈ 71.5 µM) | 6.25 (≈ 17.9 µM) | 0.4 (≈ 1.14 µM) | > 100 | 6.25 (≈ 17.9 µM) | > 100 | > 100 | – | – | – | – | – |
| COC(=O)Oc1cccc2c(=O)n(-c3cc(C(=O)NC(C(=O)NC4C(=O)N5C4SC(C)(C)C5C(=O)O)c4ccccc4)cc(-n4c(=O)oc5c(OC(=O)OC)cccc5c4=O)c3)c(=O)oc12 (stereo not given) | 12.5 (≈ 13.5 µM) | 25 (≈ 27.1 µM) | 25 (≈ 27.1 µM) | 0.2 (≈ 0.216 µM) | 6.25 (≈ 6.77 µM) | 0.78 (≈ 0.844 µM) | 1.56 (≈ 1.69 µM) | – | – | – | – | – |
| COC(=O)Oc1cccc2c(=O)n(CCC(=O)Nc3cc(NC(=O)CCn4c(=O)oc5c(OC(=O)OC)cccc5c4=O)cc(C(=O)NC(C(=O)NC4C(=O)N5C4SC(C)(C)C5C(=O)O)c4ccccc4)c3)c(=O)oc12 (stereo not given) | 3.12 (≈ 2.93 µM) | 6.25 (≈ 5.86 µM) | 6.25 (≈ 5.86 µM) | 0.05 (≈ 0.0469 µM) | 0.2 (≈ 0.188 µM) | 1.56 (≈ 1.46 µM) | 0.2 (≈ 0.188 µM) | – | – | – | – | – |
| CC(=O)Oc1cccc(C(=O)N(C)CCCN(CC(=O)NC(C(=O)NC2C(=O)N3C2SC(C)(C)C3C(=O)O)c2ccccc2)C(=O)c2cccc(OC(C)=O)c2OC(C)=O)c1OC(C)=O (stereo not given) | 0.05 (≈ 0.0545 µM) | 0.02 (≈ 0.0218 µM) | 3.12 (≈ 3.4 µM) | 0.005 (≈ 0.00545 µM) | < 0.005 | 0.02 (≈ 0.0218 µM) | 0.08 (≈ 0.0872 µM) | – | – | – | – | – |
